Assay results pooled from the literature.
Lines come from different studies, so protocols differ.
CDK9 with cyclin T1: Cyclin-dependent kinase 9, with cyclin T1 (CDK9, Homo sapiens, UniProt P50750)
CDK9: Cyclin-dependent kinase 9 (CDK9, Homo sapiens, UniProt P50750)
CDK9 with cyclin K: Cyclin-dependent kinase 9, with cyclin K (CDK9, Homo sapiens, UniProt P50750)

| Structure (SMILES) | target | observed | mode | method | tested at | quantity | result |
| --- | --- | --- | --- | --- | --- | --- | --- |
| CC(C)(C)c1nc(-c2cccc(NS(=O)(=O)c3c(F)cccc3F)c2F)c(-c2ccnc(N)n2)s1 | CDK9 with cyclin T1 | enzyme activity | inhibitor | radiometric | 1 µM | remaining activity | 106% |
| CCN(CC)c1ccc(C2=NNC(=O)CC2C)cc1[N+](=O)[O-] (stereo not shown) | CDK9 with cyclin T1 | enzyme activity | inhibitor | – | 10 µM | remaining activity | 105% |
| CC(C)(C)c1nc2c(s1)c1nc(N)ncc1c1ccc(NS(=O)(=O)c3c(F)cccc3F)c(F)c12 | CDK9 with cyclin T1 | enzyme activity | inhibitor | radiometric | 1 µM | remaining activity | 102% |
| CN(C)CC#Cc1ccc(OCCCc2sc(N3CCc4cccc(C(=O)Nc5nc6ccccc6s5)c4C3)nc2C(=O)O)c(F)c1 | CDK9 | cell-free assay | – | competition with immobilised ligand | 1 µM | remaining binding | 94% |
| Cc1cc(NC(=O)c2cccc3cc(-c4cccc5[nH]nc(N)c45)ccc23)ccc1F | CDK9 with cyclin T1 | enzyme activity | inhibitor | – | 0.1 µM | activity vs control | 106% |
| c1ccc(CNc2nc(N3CCOc4ccccc43)nc3c2CCCC3)cc1 | CDK9 | target engagement in cells | inhibitor | chemoproteomics | 20 mM | inhibition | -15.3% |
| CCOC(=O)c1cc2cc(-c3cc(C(=O)NCc4ccc(C(=O)O)cc4)nn3C)ccc2[nH]1 | CDK9 | cell-free assay | – | competition with immobilised ligand | 0.1 µM | remaining binding | 97% |
| Cc1ccc(NC(=O)c2ccc(CN3CCN(C)CC3)cc2)cc1Nc1nc(-c2cccnc2)cs1 | CDK9 with cyclin T1 | cell-free assay | – | – | 0.5 µM | remaining signal | 99.2% |
| Cc1ccc(C(=O)NCc2ccsc2)cc1C#Cc1cn(C(C)C)c2ncnc(N)c12 | CDK9 with cyclin T1 | enzyme activity | inhibitor | – | 1 µM | activity vs control | 93% |
| COc1cc(Nc2cnc(C#N)c(O[C@H](C)CN(C)C)n2)ncc1-c1cnn(C)c1 | CDK9 with cyclin T1 | enzyme activity | inhibitor | radiometric | 1 µM | remaining activity | 84% |
| Cc1ccc(C(=O)Nc2ccc(CN3CCN(C)CC3)c(C(F)(F)F)c2)cc1C#Cc1cnc2cccnn12 | CDK9 | enzyme activity | inhibitor | – | 23.5 nM | remaining activity | 96% |
| Cn1cncc1C1=CN(c2ncnc3[nH]cnc23)CCS1 | CDK9 | enzyme activity | inhibitor | radiometric | 50 nM | inhibition | 12.4% |
| Cc1ccc(Nc2nccc(N(C)c3ccc4c(C)n(C)nc4c3)n2)cc1S(N)(=O)=O | CDK9 with cyclin T1 | enzyme activity | inhibitor | – | 0.5 µM | remaining activity | 91.5% |
| CO[C@@H](C)c1c(Nc2ccc([C@H](N(C)C(=O)C3CCS(=O)(=O)CC3)C(F)(F)F)cc2)cnc2cc(Cl)nn12 | CDK9 | cell-free assay | – | competition with immobilised ligand | 1 µM | remaining binding | 85% |
| CCN(CC)CCNC(=O)c1c(C)[nH]c(/C=C2\C(=O)Nc3ccc(F)cc32)c1C | CDK9 with cyclin T1 | enzyme activity | inhibitor | – | 10 µM | inhibition | 37% |
| COc1cc(Cl)c(C(=O)N[C@@H](CN[C@H]2CC[C@@H](N)CC2)Cc2ccc(C#N)cc2)cc1-c1ccc(CN[C@H](C)c2ccc(C)cc2)o1 | CDK9 with cyclin T1 | enzyme activity | inhibitor | – | 1 µM | remaining activity | 99% |
| Cc1nc(C2CCN(C(=O)c3ccc(OC(F)(F)F)cc3N)CC2)c2ncc(N3CCN(C)CC3)cc2n1 | CDK9 | cell-free assay | – | competition with immobilised ligand | 1 µM | remaining binding | 79% |
| CN(C)C1CCN(CC#Cc2nn(C3CCCC3)c3nc(NCc4ccccc4)ncc23)C1 (stereo not shown) | CDK9 with cyclin T1 | enzyme activity | inhibitor | FRET | 1 µM | inhibition | 1% |
| N#CCCc1ccc2c(c1)-c1[nH]c3ccc([N+](=O)[O-])cc3c1CC(=O)N2 | CDK9 with cyclin T1 | cell-free assay | – | – | 0.5 µM | remaining signal | 28.6% |
| CC(=O)N1CCC(c2ccc(C(=O)NC(=N)N)cc2C(F)(F)F)CC1 | CDK9 | cell-free assay | – | competition with immobilised ligand | 1 µM | remaining binding | 100% |
| CS(=O)(=O)CCNCc1ccc(-c2ccc3ncnc(Nc4ccc(OCc5cccc(F)c5)c(Cl)c4)c3c2)o1 | CDK9 with cyclin K | cell-free assay | – | – | 0.5 µM | remaining signal | 103% |
| CCOc1cc(-c2nncn2C)ccc1Nc1ncc2cc(C)nc(NCC(C)(C)C)c2n1 | CDK9 with cyclin K | cell-free assay | – | TR-FRET | 1 µM | inhibition | ≤ 15% |
